Source: ChEMBL document CHEMBL1122640, “Studies on heterocyclic compounds. 6. Synthesis and analgesic and antiinflammatory activities of 3,4-dimethylpyrano[2,3-c]pyrazol-6-one derivatives” (J Med Chem, 1984)

Legend:
Mus musculus = organism: Mus musculus; experiment: Compound was tested for […] activity by phenylquinone writhing method in mice.; type: functional
How it was run: (§1)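 Phenylquinone (0.03% in 5% aqueous ethanol, 10 mL/kg ip) given to female ddN mice (18-22 g); test drug given orally 30 min beforehand. Writhes counted over 15 min, starting 5 min after phenylquinone. Five to ten mice per dose; values given with range and n.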

Rattus norvegicus [1] = experiment: Antiinflammatory activity, % inhibition was reported 3 hr after carrageenan injection in the hind paw edema test in rats: dose=80 mg/kg.; type: functional
How it was run: (§2)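 Male Wistar rats (90-120 g); paw edema raised by subcutaneous injection of 0.1 mL 1% carrageenin into the hind foot pad. Drug given orally at 80 mg/kg. Swelling inhibition read 3 h after carrageenin and compared with vehicle control for significance.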

[2] = Acute lethal toxicity on day 7 was determined; type: organism-based; conditions: mouse, in vivo
Mus sp. = experiment: Analgesic activity by phenylquinone writhing method in mice after peroral administration; type: functional; conditions: po; how it was run: as §1
Rattus norvegicus [3] = experiment: Antiinflammatory activity, % inhibition was reported 3 hr after carrageenan injection in the hind paw edema test in rats: dose=80 mg/kg; type: functional; how it was run: as §2
Rattus norvegicus [4] = experiment: Compound was tested for antiinflammatory activity and the % inhibition was reported 3 hr after carrageenan injection in the hind paw edema test in rats: dose=80 mg/kg; type: functional; how it was run: as §2
Rattus norvegicus [5] = experiment: Compound was tested for antiinflammatory activity and the % inhibition was reported 3 h after carrageenan injection in the hind paw edema test in rats: dose=40 mg/kg, p.o.; type: functional; conditions: po
How it was run: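 Male Wistar rats (90-120 g) given 0.1 mL 1% carrageenin subcutaneously into the hind foot pad. Drug given po at 40 mg/kg. Edema inhibition read at 3 h after carrageenin and compared with vehicle control.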

For CCCCCn1nc(C)c2c(C)cc(=O)oc21, the ED50 (Mus musculus) was > 100 mg/kg and the inhibition in vivo at 80 mg/kg (Rattus norvegicus [1]) was 3.5%.

For Cc1cc(=O)oc2nn(C)c(C)c12, the ED50 (Mus musculus) was 6.09 mg/kg, the LD50 at 7 day [2] was 250 mg/kg and the inhibition in vivo at 80 mg/kg (Rattus norvegicus [1]) was 3.3%.

With CCCCn1nc(C)c2c(C)cc(=O)oc21 the ED50 (Mus musculus) was > 100 mg/kg and the inhibition in vivo at 80 mg/kg (Rattus norvegicus [1]) was -0.9%.

Molecule Cc1cc(=O)oc2c1c(C)nn2CCO has an ED50 (Mus musculus) of 100 mg/kg and an inhibition in vivo at 80 mg/kg (Rattus norvegicus [1]) of -0.9%.

In the case of CCCCCn1nc2oc(=O)cc(C)c2c1C, the ED50 (Mus musculus) is reported as 60.6 mg/kg and the inhibition in vivo at 80 mg/kg (Rattus norvegicus [1]) is reported as -5.4%.

For Cc1cc(=O)oc2c1c(CC(=O)O)nn2C, the ED50 (Mus musculus) was > 100 mg/kg and the inhibition in vivo at 80 mg/kg (Rattus norvegicus [1]) was -3.1%.

For CCCCn1nc2oc(=O)cc(C)c2c1C, the ED50 (Mus musculus) was > 100 mg/kg and the inhibition in vivo at 80 mg/kg (Rattus norvegicus [1]) was -3.1%.

With CCn1nc(C)c2c(C)cc(=O)oc21 the ED50 (Mus musculus) was 24.9 mg/kg and the inhibition in vivo at 80 mg/kg (Rattus norvegicus [1]) was 12.1%.

In the case of Cc1cc(O)oc2nnc(CC(=O)O)c1-2, the ED50 (Mus musculus) is reported as > 100 mg/kg and the inhibition in vivo at 80 mg/kg (Rattus norvegicus [1]) is reported as 6.4%.

With CCOC(=O)Cc1nnc2oc(O)cc(C)c1-2 the ED50 (Mus musculus) was > 100 mg/kg and the inhibition in vivo at 80 mg/kg (Rattus norvegicus [1]) was -4.1%.

With Cc1cc(=O)oc2nn(CCCl)c(C)c12 the inhibition in vivo at 80 mg/kg (Rattus norvegicus [1]) was -2.1% and the ED50 (Mus sp.) was 56 mg/kg.

In the case of Cc1cc(=O)oc2c1c(C)nn2C(C)C, the ED50 (Mus musculus) is reported as > 100 mg/kg and the inhibition in vivo at 80 mg/kg (Rattus norvegicus [1]) is reported as 1.1%.

In the case of Cc1cc(=O)oc2c1c(C)nn2C, the ED50 (Mus musculus) is reported as 11.6 mg/kg, the LD50 at 7 day [2] is reported as > 1500 mg/kg and the inhibition in vivo at 80 mg/kg (Rattus norvegicus [1]) is reported as 4.7%.

For Cc1cc(=O)oc2nn(CCN3CCOCC3)c(C)c12, the ED50 (Mus musculus) was > 100 mg/kg and the inhibition in vivo at 80 mg/kg (Rattus norvegicus [1]) was 4.4%.

In the case of CCOC(=O)Cc1nn(C)c2oc(=O)cc(C)c12, the ED50 (Mus musculus) is reported as > 100 mg/kg and the inhibition in vivo at 80 mg/kg (Rattus norvegicus [1]) is reported as -3.1%.

In the case of Cc1cc(=O)oc2nn(C(C)C)c(C)c12, the ED50 (Mus musculus) is reported as 35.3 mg/kg and the inhibition in vivo at 80 mg/kg (Rattus norvegicus [1]) is reported as 3.7%.

In the case of CCn1nc2oc(=O)cc(C)c2c1C, the ED50 (Mus musculus) is reported as 14.6 mg/kg and the inhibition in vivo at 80 mg/kg (Rattus norvegicus [3]) is reported as 13.1%.

In the case of CCCn1nc2oc(=O)cc(C)c2c1C, the ED50 (Mus musculus) is reported as 72.6 mg/kg and the inhibition in vivo at 80 mg/kg (Rattus norvegicus [1]) is reported as 4.9%.

In the case of CCCn1nc(C)c2c(C)cc(=O)oc21, the ED50 (Mus musculus) is reported as 54.3 mg/kg and the inhibition in vivo at 80 mg/kg (Rattus norvegicus [1]) is reported as -0.6%.

Molecule CC(=O)n1nc2oc(=O)cc(C)c2c1C has an inhibition in vivo at 80 mg/kg (Rattus norvegicus [1]) of 4.5% and an ED50 (Mus sp.) of 12.2 mg/kg.

With Cc1cc(=O)oc2nn(C(=O)c3ccccc3)c(C)c12 the inhibition in vivo at 80 mg/kg (Rattus norvegicus [1]) was 11.9% and the ED50 (Mus sp.) was 35 mg/kg.

For Cc1cc(=O)oc2nn(CCO)c(C)c12, the ED50 (Mus musculus) was > 100 mg/kg and the inhibition in vivo at 80 mg/kg (Rattus norvegicus [1]) was 1.8%.

Work on Cc1cc(=O)oc2nn(C(=O)c3ccco3)c(C)c12 yielded an inhibition in vivo at 80 mg/kg (Rattus norvegicus [1]) of 2.2% and an ED50 (Mus sp.) of 74.3 mg/kg.

Molecule CCN(CC)CCn1nc2oc(=O)cc(C)c2c1C has an ED50 (Mus musculus) of 100 mg/kg and an inhibition in vivo at 80 mg/kg (Rattus norvegicus [4]) of 17%.

With Cc1cc(=O)oc2nn(C(=O)CCl)c(C)c12 the inhibition in vivo at 80 mg/kg (Rattus norvegicus [1]) was 5.2% and the ED50 (Mus sp.) was > 100 mg/kg.

In the case of Cc1c(N(C)C)c(=O)n(-c2ccccc2)n1C [AMINOPYRINE], the ED50 (Mus musculus) is reported as 19.2 mg/kg and the inhibition in vivo at 80 mg/kg (Rattus norvegicus [4]) is reported as 17.5%.

With CC(=O)Oc1ccccc1C(=O)O [ASPIRIN] the ED50 (Mus sp.) was > 100 mg/kg.

In the case of CC(C)Cc1ccc(C(C)C(=O)O)cc1 (centres undefined) [IBUPROFEN], the ED50 (Mus musculus) is reported as 50 mg/kg and the inhibition in vivo at 80 mg/kg (Rattus norvegicus [4]) is reported as 39%.

Work on Cc1cccc(Nc2ccccc2C(=O)O)c1C [MEFENAMIC ACID] yielded an ED50 (Mus musculus) of 45.9 mg/kg and an inhibition in vivo at 40 mg/kg (Rattus norvegicus [5]) of 33.1%.
